Sampled rows, rich in hits. Any-hit rate of the full collection: about 2.3%.
DENV2 CPE rescue: DENV2-induced cell death inhibition. DENV2-infected cells, cytopathic effect rescue, plate reader. CPE inhibition, % at 9.99 µM. 350,000 compounds, 1.7% hits; in the data active means CPE inhibition above about 20%, passing the limit was not always enough; inconclusive means no clear call, values can overlap the other calls; tested in BHK-21 cells;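 further: 0% = median of neutral control wells and 100% = median of positive control wells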
CFTR F508del cor: correctors of CFTR F508del function in bronchial epithelial cells; activity (quench increase), % at 7.58 µM; AID 720511; 350,000 compounds, 0.36% hits; CFBE cells, YFP halide quenching; stimulated with forskolin plus potentiator P3; % fluorescence drop versus neutral controls;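 active means mean added fluorescence quench of at least 8% versus neutral control, with both replicates also reaching 8%; inconclusive means only one of the mean or replicate conditions met; inactive means mean below 8% and not both replicates reaching 8%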;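 further: cells transiently co-express mutant CFTR-F508del with the halide-sensitive YFP; corrector assay measuring rescue of mutant channel to the surface after 24 h compound exposure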
Cneo AK release: causes C. neoformans cell lysis | adenylate kinase release luminescence, 4 h; normalised: neutral wells 0, clomiphene wells 100 | lysis activity, % at 15 µM | 360,000 compounds, 0.2% hits | AID 651654;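 active means mean lysis activity across replicates of at least 80%, whatever share of replicates individually reach that level; inactive means mean lysis activity below 80%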
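Schedule: static 4 h at 37 °C with compound, 1 h detection; system: C. neoformans cells; benchmarks: Clomiphene as positive control; buffer or medium: fresh YPD medium; measure: luminescence rise reflecting yeast cell lysis; measured by: luminescent adenylate kinase detection reagent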
PDI turbidity: PDI (human) enzyme inhibition; PDI insulin aggregation turbidity, A650, 90 min; inhibition, % at 10 µM; 350,000 compounds, 0.052% hits; AID 588391;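 active means mean inhibition across replicates of 30% or more, whatever share of single replicates reach that level; inconclusive means mean inhibition below 30% while every single replicate reaches 30%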
Target sequence (P07237 whole entry, looked up): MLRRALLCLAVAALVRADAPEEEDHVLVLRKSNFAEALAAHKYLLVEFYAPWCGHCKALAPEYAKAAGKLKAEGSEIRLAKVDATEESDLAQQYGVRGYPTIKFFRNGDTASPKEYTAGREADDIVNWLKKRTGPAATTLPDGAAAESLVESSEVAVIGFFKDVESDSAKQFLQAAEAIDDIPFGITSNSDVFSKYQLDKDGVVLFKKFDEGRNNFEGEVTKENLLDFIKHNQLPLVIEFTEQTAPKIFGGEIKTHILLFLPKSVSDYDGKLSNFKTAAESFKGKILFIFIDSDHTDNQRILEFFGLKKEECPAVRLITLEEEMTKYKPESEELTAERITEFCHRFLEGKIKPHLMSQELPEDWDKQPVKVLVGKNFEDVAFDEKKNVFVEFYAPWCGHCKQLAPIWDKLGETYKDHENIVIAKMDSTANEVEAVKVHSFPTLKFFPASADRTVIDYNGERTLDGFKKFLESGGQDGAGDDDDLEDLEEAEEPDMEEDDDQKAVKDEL
C2C12 statin: suppression of simvastatin myotoxicity | C2C12 myotubes + simvastatin, ATP luminescence, 48 h; scaled: DMSO 0, geranylgeraniol control 100 | rescue of ATP level, % at 7.49 µM | 330,000 compounds, 0.78% hits | AID 602340;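 active means mean ATP rescue above about 67%, or every replicate alone reaching that limit, limit read from the data, passing the limit was not always enough; inconclusive means no clear call, values can overlap the other calls; inactive means mean under the limit and some replicate under it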;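 further: myotubes were challenged with 10 µM simvastatin during compound exposure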
ERp5 inh: ERp5 (human) disulfide isomerase inhibition | AID 651711 | ERp5 insulin aggregation, absorbance 650 nm, 90 min | 350,000 compounds, 0.05% hits | inhibition, % at 9.99 µM;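 active means mean replicate inhibition above about 25%, with every replicate also reaching it, limit read from the data, passing the limit was not always enough; inconclusive means only one of those two criteria met; inactive means neither criterion met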
* = called active by the depositor; ? = inconclusive; · = not tested or not shown; ! = a repeat was not active.

SMILES | DENV2 CPE rescue | CFTR F508del cor | Cneo AK release | PDI turbidity | C2C12 statin | ERp5 inh
CC(=O)Nc1cccc(-c2cc(NC=O)c3ncc(-c4ccc(C(C)=O)cc4)n3c2)c1 | 34* | 4 | 4 | 15 | 2 | 6
COc1cc(/C=C2\SC(=S)N(NC(=O)c3cccc(O)c3)C2=O)ccc1O | 16 | 0 | -3 | -6 | 1 | 5
CN1c2ccc(-c3ccc(F)cc3)cc2[C@@H]2[C@@H](CCN2C(=O)CC2CC2)[C@@H]1CO | 10 | 0 | -5 | · | 38 | ·
Cc1ccccc1S(=O)(=O)N1CC[C@@H]2[C@H]1c1cc(-c3ccc(C#N)cc3)ccc1N[C@@H]2CO | 77* | 1 | 1 | · | -12 | 3
COCCNC(=O)COc1coc(CN2CCN(Cc3ccccc3)CC2)cc1=O | -2 | -2 | 0 | 4 | 1 | -1
C[C@@H]1CN([C@@H](C)CO)C(=O)Cc2cc(NS(=O)(=O)c3ccc(Cl)cc3)ccc2O[C@H]1CN(C)Cc1ccc(Cl)c(Cl)c1 | 1 | 0 | 4 | · | ? | -2
Cc1cc(O)c(C(C)C)cc1NC(=O)c1ccccc1Cl | 28* | 0 | -2 | 0 | 7 | 2
CN(Cc1ccccc1)N=Nc1ccccc1 | 7 | -2 | 2 | 3 | · | -1
C[C@@H]1CN([C@@H](C)CO)S(=O)(=O)c2ccc(C3=CCCC3)cc2O[C@@H]1CN(C)Cc1ccccc1F | -17 | 2 | 90* | · | -105 | 0
COc1ccc(S(=O)(=O)Nc2ccc3c(c2)C(=O)N([C@@H](C)CO)C[C@H](C)[C@H](CN(C)C)OCCCC[C@H](C)O3)cc1 | · | -3 | · | · | · | ·
Cc1noc(C)c1S(=O)(=O)Nc1ccc2c(c1)C(=O)N([C@H](C)CO)C[C@@H](C)[C@@H](CN(C)C(=O)NC(C)C)OCCCC[C@H](C)O2 | -11 | -4 | -4 | · | · | 0
COC(=O)C1=COC(OC2OC(CO)C(O)C(O)C2O)C2C(C)CC(=O)C12 (stereo not given) | -6 | -3 | -2 | · | 2 | 6
COc1cc(/C=N/NC(=O)CCC(=O)NC2CCCCC2)ccc1C | 3 | -2 | · | 0 | · | 0
C[C@H](CO)N1C[C@H](C)[C@@H](CN(C)C(=O)Nc2ccc3c(c2)OCO3)Oc2ccc(NC(=O)Nc3ccccc3)cc2CC1=O | 2 | 1 | -12 | · | -3 | 9
O=C1CC(N2CCN(S(=O)(=O)c3ccccc3F)CC2)C(=O)N1c1ccccc1Cl (stereo not given) | -7 | -1 | 0 | 0 | 2 | -1
CCC(=O)N1[C@@H](CO)[C@@H](c2ccc(-c3ccc(F)cc3)cc2)[C@@H]1CNC(C)=O | -17 | -2 | 0 | · | -7 | ·
CCc1c(C2(O)CCCCC2)[nH]c2c(C(=O)OC)cc(Cl)cc12 | 30* | -3 | -3 | -2 | 8 | -2
c1ccc(C2=Nc3ccccc3OC2)cc1 | · | · | 0 | -12 | 89* | ·
CCOc1ccc(C(=O)c2cc([N+](=O)[O-])ccc2N2CCOCC2)cc1 | -5 | · | · | 10 | · | 1
CC(C)NC(=O)Nc1cccc2c1O[C@H](CN(C)S(=O)(=O)c1ccc(Cl)cc1)[C@@H](C)CN([C@@H](C)CO)C2=O | -6 | 3 | 1 | · | -7 | 5
O=C(C[C@@H]1CC[C@@H]2[C@H](COC[C@@H](O)CN2C(=O)Nc2ccc(Cl)cc2)O1)NC1Cc2ccccc2C1 | 5 | 0 | 109* | · | -8 | -4
N/C(=N\c1nc2ccccc2o1)NC(=O)c1ccc(F)cc1 | · | · | -9 | 17 | 83* | ·
COC(=O)c1ccc(N2C(=O)CC(N(C)Cc3ccccc3)C2=O)cc1 (stereo not given) | · | · | -1 | -1 | 87* | ·
CC(C)OC(=O)N(C)C[C@@H]1OCc2cn(nn2)CCCC(=O)N([C@@H](C)CO)C[C@@H]1C | 11 | -1 | 6 | · | -7 | 0
O=C(Nc1ccc2c(c1)OCO2)N[C@@H]1CC[C@@H](CCNC(=O)C2CCCC2)O[C@@H]1CO | -10 | 0 | -4 | · | 1 | 2
SMILES | DENV2 CPE rescue | CFTR F508del cor | Cneo AK release | PDI turbidity | C2C12 statin | ERp5 inh
CCOc1ccc(C(=O)O/N=C(\N)c2ccccn2)cc1 | ? | 8.2* | -11 | -3 | -27 | 0
CN1C(C)(C)c2ccccc2OS1(=O)=O | 25* | 4 | 0 | 3 | -19 | -2
Cc1ccc(S(=O)(=O)N(C)C[C@H]2Oc3ccc(NC(=O)Nc4ccc(C(F)(F)F)cc4)cc3C(=O)N([C@H](C)CO)C[C@H]2C)cc1 | 44* | 2 | -1 | · | -88 | -1
O=C(C[C@H]1C=C[C@@H](NC(=O)c2ccccc2)[C@H](CO)O1)NCc1ccncn1 | -2 | 0 | 0 | · | -8 | 7
N#Cc1c(Nc2ccccc2)[n+]([O-])c2ccc(Cl)cc2[n+]1[O-] | 21* | 1 | · | 12 | · | -7
CC(C)NC(=O)Nc1ccc2c(c1)C(=O)N([C@H](C)CO)C[C@@H](C)[C@H](CN(C)Cc1ccccc1)O2 | 43* | 6 | 5 | · | -28 | -5
C[C@@H]1CCCCO[C@@H](CN(C)C(=O)NC2CCCCC2)[C@H](C)CN([C@@H](C)CO)C(=O)c2cc(NS(=O)(=O)c3cn(C)cn3)ccc2O1 | -6 | 1 | 101* | · | 2 | -5
C[C@H]1CN([C@@H](C)CO)C(=O)c2cc(NC(=O)c3ccncc3)ccc2O[C@H]1CN(C)Cc1ccncc1 | 3 | -1 | -11 | · | -17 | 6
Cc1noc(C)c1NC(=O)N(C)C[C@@H]1Oc2c(NC(=O)CCCCCC(=O)Nc3ccccc3N)cccc2C(=O)N([C@@H](C)CO)C[C@H]1C | -5 | 4 | · | · | · | 2
COc1ccc(C)cc1NC(=O)C(OC(=O)c1cnc(C)cn1)c1ccccc1 (stereo not given) | 3 | -1 | · | -2 | · | 0
Cc1ccccc1-c1cnc2c(c1)C(=O)N([C@H](C)CO)C[C@H](C)[C@@H](CN(C)C(=O)c1ccc(F)cc1)O2 | -9 | 3 | 1 | · | -9 | 4
C[C@@H]1CN([C@H](C)CO)C(=O)c2cc(NC(=O)Nc3ccc(F)cc3)ccc2O[C@@H](C)CCCCO[C@H]1CN(C)C(=O)NC1CCCCC1 | 21* | -2 | 2 | · | · | 2
CN(C)C(=O)C[C@@H]1CC[C@H]2[C@@H](COC[C@H](O)CN2C(=O)C2CC2)O1 | 9 | 0 | 0 | · | 3 | 2
CCCC#Cc1ccc2c(c1)O[C@@H](CN(C)C(=O)c1ccccc1)[C@@H](C)CN([C@@H](C)CO)S2(=O)=O | -10 | 1 | -2 | · | 5 | 1
